What all share (assay type): functional, cell-based
The subject of assay [1] is HCT cell line. Kind of assay: Cytotoxicity against wild type p21-l- gene in human colon tumor 116 (HCT 116) cell lines was determined. The essentials: (§1)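 HCT 116 wild-type and isogenic p53- or p21-disrupted lines (McCoy's 5A, 10% FBS) seeded at 3.0 × 10^3/well, adhered 24 h, then treated at varying concentrations for 48 h, eight replicates, DMSO controls. Viability by MTS, absorbance 490 nm after 2–3 h, expressed as % of same-plate DMSO control; EC50 fitted from log concentration–response curve; done twice.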

Assay [2] relates to HCT cell line. Kind of assay: Cytotoxicity against wild type p21 gene in human colon tumor 116 (HCT 116) cell lines was determined. In a few lines: as §1
Assay [3] has as its system HCT cell line. In words: Cytotoxicity against wild type p53 gene in human colon tumor 116 (HCT 116) cell lines was determined. The essentials:
as §1

For assay [4], the system named is HCT cell line. Kind of assay: Cytotoxicity against wild type p53-l- gene in human colon tumor 116 (HCT 116) cell lines was determined. In a few lines: as §1
Assay [5] relates to RKO. In words: Cytotoxicity against human RKO-E6 cell line. Particulars: RKOE6. In a few lines:
(§2)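 RKO and RKO-E6 cells (DMEM, 10% FBS, 37 °C, 5% CO2) seeded at 5.0 × 10^3/well, adhered 24 h, then exposed to varying concentrations for 48 h, eight replicates, DMSO controls. MTS conversion read at 490 nm after 2–3 h; growth as % of same-plate DMSO control; EC50 from concentration–response curve. Assay run twice.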

In assay [6] the test system is RKO. In words: Cytotoxicity against human RKO cell line. In a few lines:
as §2

Consider `CCCCC/C=C\C[C@@]1(O)C=C(Cl)C(=O)[C@@H]1[C@@H](OC(C)=O)[C@H](OC(C)=O)[C@H](CCCC(=O)OC)OC(C)=O`, for which the EC50 in the assay on HCT cell line [1] came to 0.04 µM; with HCT cell line [2], 0.047 µM; in the assay on HCT cell line [3], 0.04 µM; in the assay on HCT cell line [4], 0.04 µM.
Turning to `CCCCC/C=C\C[C@@]1(O)C=C(Cl)C(=O)[C@@H]1C[C@H](OC(C)=O)[C@H](CCCC(=O)OC)OC(C)=O`, the EC50 in the assay on HCT cell line [1] is 0.32 µM; with HCT cell line [2], 0.33 µM; in the assay with RKO [5] it was 0.47 µM; in the assay with HCT cell line [3], 0.34 µM; in the assay on RKO [6] it was 0.44 µM; with HCT cell line [4], 0.36 µM.
On to `CC/C=C/C/C=C\C[C@@]1(O)C=C(Cl)C(=O)/C1=C/[C@H](OC(C)=O)[C@H](CCCC(=O)OC)OC(C)=O`, for which the EC50 in the assay on HCT cell line [1] came out at 0.3 µM; with HCT cell line [2], 0.29 µM; with HCT cell line [3] it was 0.32 µM; in the assay with HCT cell line [4], 0.37 µM.
Regarding `CCCCC/C=C\C[C@@]1(O)C=C(Cl)C(=O)/C1=C/[C@H](OC(C)=O)[C@H](CCCC(=O)OC)OC(C)=O` [PUNAGLANDIN 4], the EC50 in the assay with HCT cell line [1] is 0.28 µM; with HCT cell line [2] it was 0.34 µM; in the assay with RKO [5] it was 0.37 µM; in the assay on HCT cell line [3] it was 0.33 µM; in the assay with RKO [6], 0.31 µM; in the assay on HCT cell line [4] it was 0.35 µM.

These data come from ChEMBL document CHEMBL1149327, “Punaglandins, chlorinated prostaglandins, function as potent Michael receptors to inhibit ubiquitin isopeptidase activity” (J Med Chem, 2004).
